This note sets out measurements from ChEMBL document CHEMBL1142519, “Synthesis and antiprotozoal activity of cationic 2-phenylbenzofurans” (J Med Chem, 2008).

Data set [1] concerns Trypanosoma brucei rhodesiense. Description: Antitrypanosomal activity against Trypanosoma brucei rhodesiense STIB 900 infected acute mouse model assessed as cured mouse at 20 mg/kg, ip daily for 4 days. In kind it is functional, organism-based. More on the design: dose 20 mg/kg. In short, it runs like this:
(§1)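 STIB900 acute mouse model of trypanosomiasis with intraperitoneal dosing. The regimens were daily for 4 days at 20, 5 or 1 mg/kg, or a single 10 mg/kg dose. A cure is a mouse that survives and is parasite-free for 60 days. Average days of survival are also recorded.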

The subject of the next data set is Plasmodium falciparum. Description: Antiplasmodial activity against chloroquine-resistant Plasmodium falciparum K1. In kind it is functional, organism-based. In short, it runs like this:
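In vitro IC50 against chloroquine-resistant P. falciparum K1, reported as the average of duplicate determinations.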

Data set [2] has as its system Trypanosoma brucei rhodesiense. Description: Antitrypanosomal activity against Trypanosoma brucei rhodesiense STIB 900 bloodstream trypomastigotes. Format: functional, organism-based. The procedure, abridged: (§2)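 IC50 values in µM, each the average of duplicate determinations. Parasites were T. b. rhodesiense STIB900 and axenic amastigotes of L. donovani MHOM/SD/62/1S-CL2D. Cytotoxicity was run on rat L6 myoblast cells.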

The subject of data set [3] is Trypanosoma brucei rhodesiense. Description: Antitrypanosomal activity against Trypanosoma brucei rhodesiense STIB 900 infected acute mouse model assessed as survival time at 5 mg/kg, ip administered daily for 4 days. In kind it is functional. Particulars: route intraperitoneal. The procedure, abridged:
(§3)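 STIB900 acute mouse model of T. b. rhodesiense infection, with intraperitoneal dosing. Read-out is the average days of survival of treated mice. Cures are counted as mice that survive and stay parasite-free for 60 days.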

A further data set deals with L6. Description: Cytotoxicity against rat L6 cells. In kind it is cell-based. In short, it runs like this:
as §2

For data set [4], the system named is Trypanosoma brucei rhodesiense. Description: Antitrypanosomal activity against Trypanosoma brucei rhodesiense STIB 900 infected acute mouse model assessed as cured mouse at 5 mg/kg, ip daily for 4 days. Format: functional, organism-based. The arrangement: dose 5 mg/kg. The procedure, abridged: as §1
A short description of data set [5]: Selectivity index, ratio of IC50 for rat L6 cells to IC50 for chloroquine-resistant Plasmodium falciparum K1. In kind it is toxicity, cell-based. The settings on record: read-out: Ratio IC50. The procedure, abridged:
(§4)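 Ratio of the L6 rat myoblast cytotoxicity IC50 to the IC50 against the parasite named in the line. Each IC50 is the average of duplicate determinations.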

Data set [6] can be described thus: Selectivity index, ratio of IC50 for rat L6 cells to IC50 for Trypanosoma brucei rhodesiense STIB 900. Format: toxicity, cell-based. The settings on record: read-out: Ratio IC50. In short, it runs like this: as §4
Data set [7] has as its system Trypanosoma brucei rhodesiense. Description: Antitrypanosomal activity against Trypanosoma brucei rhodesiense STIB 900 infected acute mouse model assessed as survival time at 20 mg/kg, ip administered daily for 4 days. Particulars: route intraperitoneal. In kind it is functional. In short, it runs like this: as §3
Data set [8] is described as follows: Selectivity index, ratio of IC50 for rat L6 cells to IC50 for Leishmania donovani MHOM/SD/62/1S-CL2D. The settings on record: read-out: Ratio IC50. In kind it is toxicity, cell-based. In short, it runs like this:
as §4

The next data set deals with Leishmania donovani. Description: Antileishmanial activity against Leishmania donovani MHOM/SD/62/1S-CL2D axenic amastigotes. In kind it is functional, organism-based. In short, it runs like this: as §2
In data set [9] the test system is Trypanosoma brucei rhodesiense. Description: Antitrypanosomal activity against Trypanosoma brucei rhodesiense STIB 900 infected acute mouse model assessed as survival time at 1 mg/kg, ip administered daily for 4 days. Particulars: route intraperitoneal. In kind it is functional. The procedure, abridged: as §3
For data set [10], the system named is Trypanosoma brucei rhodesiense. Description: Antitrypanosomal activity against Trypanosoma brucei rhodesiense STIB 900 infected acute mouse model assessed as survival time at 10 mg/kg, ip. In kind it is functional. The settings on record: route intraperitoneal. The procedure, abridged: as §3
Data set [11] relates to Trypanosoma brucei rhodesiense. Description: Antitrypanosomal activity against Trypanosoma brucei rhodesiense STIB 900 infected acute mouse model assessed as cured mouse at 1 mg/kg, ip daily for 4 days. Format: functional, organism-based. More on the design: dose 1 mg/kg. In short, it runs like this: as §1
For data set [12], the system named is Trypanosoma brucei rhodesiense. Description: Antitrypanosomal activity against Trypanosoma brucei rhodesiense STIB 900 infected acute mouse model assessed as cured mouse at 10 mg/kg, ip. Format: functional, organism-based. More on the design: dose 10 mg/kg. The procedure, abridged:
as §1

Data set [13] relates to Trypanosoma brucei rhodesiense. Description: Antitrypanosomal activity against Trypanosoma brucei rhodesiense STIB 900 infected acute mouse model assessed as survival time at 8 mg/kg, ip administered daily for 4 days. In kind it is functional. Particulars: route intraperitoneal.
Data set [14] deals with Trypanosoma brucei rhodesiense. Description: Antitrypanosomal activity against Trypanosoma brucei rhodesiense STIB 900 infected acute mouse model assessed as cured mouse at 8 mg/kg, ip daily for 4 days. More on the design: dose 8 mg/kg. Format: functional, organism-based.
Data set [15] relates to Trypanosoma brucei rhodesiense. Description: Antitrypanosomal activity against Trypanosoma brucei rhodesiense STIB 900 infected acute mouse model assessed as cured mouse at 2 mg/kg, ip daily for 4 days. The arrangement: dose 2 mg/kg. In kind it is functional, organism-based.
The subject of data set [16] is Trypanosoma brucei rhodesiense. Description: Antitrypanosomal activity against Trypanosoma brucei rhodesiense STIB 900 infected acute mouse model assessed as survival time at 2 mg/kg, ip administered daily for 4 days. In kind it is functional. The settings on record: route intraperitoneal.

Structures are written as SMILES. pIC50: −log10 of the molar value. The source made the active and inactive calls. The rule behind the calls is not given here. Where only a bound is given, the exact number is not on record here.

Take `N=C(N)c1ccc(-c2cc3ccc(C(=N)N)cc3[nH]2)cc1` [DAPI]: in data set [1], the outcome was Active. Moreover, the negative-log IC50 (pIC50) with Plasmodium falciparum is 8.52; in data set [2], 7.77; with L6, 6.07. Further, the Survival in data set [3] is over 40.8 days; in data set [7], over 60 days. Besides, the outcome in data set [4] was inactive. Further, the selectivity ratio came out at 287 in data set [5] and 51 in data set [6].

With `COc1cc(C2=NCCN2)cc2cc(-c3ccc(C4=NCCN4)cc3)oc12`, the outcome in data set [1] was inactive. The pIC50 in the data set with Plasmodium falciparum was 7.49; in data set [2] it was 6.91; in the data set on Leishmania donovani it was 5.35; with L6, 4.70. In addition, the selectivity ratio amounted to 5 in [8], 622 in data set [5] and 160 in data set [6]. Further, the Survival in data set [7] came out at 11.5 days.

In the case of `CC(C)NC(=N)c1ccc(-c2cc3cc(C(=N)NC(C)C)ccc3o2)c(O)c1`, the Survival in data set [9] is 18.5 days; in data set [10], 26.8 days; in [3], over 50.5 days. Also, the pIC50 in the data set on Plasmodium falciparum is 7.55; in data set [2] it was 7.68; in the data set with Leishmania donovani it was 5.74; in the data set on L6, under 3.74. Further, the selectivity ratio in data set [8] was over 101; in [5], over 6540; in [6], over 8710. The result in [11] and in [12] was inactive.

In the case of `Nc1nc(N)nc(Nc2ccc([As]3SCC(CO)S3)cc2)n1` (stereo not drawn) [MELARSOPROL], the Survival in data set [9] was over 51.5 days; in data set [13], over 60 days; in data set [16], over 60 days. Further, the outcome in [14], in data set [11] and in [15] was Active.

As for `COc1cc(C(=N)N)cc2cc(-c3ccc(C(=N)N)cc3)oc12`, the values for the Survival in data set [9], in [10] and in [3] were 27.3 days, over 44 days and over 60 days, respectively. Moreover, the pIC50 with Plasmodium falciparum is 8.22; in data set [2] it was 8.22; with Leishmania donovani it was 5.52; with L6, 4.51. Also, the selectivity ratio in [8] stood at 10; in data set [5] it was 5120; in [6], 5120. The outcome in data set [11] was inactive. In addition, the result in data set [4] was Active.

`CC(C)NC(=N)c1ccc(-c2cc3cc(C(=N)NC(C)C)ccc3o2)cc1`: the Survival in data set [9] was 15.3 days; in data set [3] it was over 53 days. Moreover, the negative logarithm of the IC50 (pIC50) in the data set with Plasmodium falciparum was 7.14; in data set [2], 6.90; in the data set on Leishmania donovani, 5.80; in the data set on L6 it was under 3.70. Also, the selectivity ratio in [8] is over 125; in data set [5], over 2710; in data set [6], over 1580. In addition, the outcome in [11] and in data set [12] was inactive.

For `Oc1cc(C2=NCCN2)ccc1-c1cc2cc(C3=NCCN3)ccc2o1`, the results for the Survival in data set [9], in [10] and in [3] were 20 days, 23.5 days and over 60 days, respectively. Besides, the negative-log IC50 (pIC50) in the data set on Plasmodium falciparum was 8.22; in [2], 8.10; in the data set with Leishmania donovani, 5.24; with L6, 3.82. Also, the results for the selectivity ratio in [8], in [5] and in data set [6] were 26, 25000 and 18800, respectively. In addition, the outcome in data set [11] and in [12] was inactive.

On to `N=C(N)c1ccc(-c2cc3ccc(C(=N)N)cc3o2)cc1`, for which the Survival was 26.5 days in data set [9], over 39.5 days in data set [10] and over 60 days in [3]. Further, the pIC50 was 8.52 with Plasmodium falciparum, 8.15 in data set [2], 5.51 in the data set with Leishmania donovani and 6.10 with L6. Also, the selectivity ratio in data set [8] amounted to 0.3; in [5] it was 267; in [6] it was 114. In addition, the result in data set [11] was inactive. In addition, in data set [4], the result was Active.
